From ChEMBL document CHEMBL3259808, “Optimization of antitrypanosomatid agents: identification of nonmutagenic drug candidates with in vivo activity” (J Med Chem, 2014)

Legend:
[1] = Selectivity index, ratio of IC50 for mouse J774.1 cells to IC50 for Trypanosoma cruzi Tulahuen 2 epimastigotes; type: toxicity; details: read-out: Ratio IC50
How it was run: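 J774.1 macrophages grown in DMEM with 10% heat-inactivated FCS and allowed to attach 48 h, then exposed 48 h at 37 °C to 12.5–400.0 μM. Triplicates. MTT 0.1 mg/mL for 3 h, read at 560 nm; IC50 by linear regression against the solvent control. SI = IC50 J774.1 / parasite IC50 (Sylvio X-10 amastigotes or Tulahuen 2 epimastigotes, the latter measured by A600 growth inhibition at day 5).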

Salmonella typhimurium [2] = experiment: Mutagenic activity in Salmonella typhimurium TA98 at 0.3 to 40 ug/plate by Ames test in presence of mouse liver S9 fraction; type: toxicity, organism-based; details: salmonella enterica subsp. enterica serovar typhimurium
How it was run: (§1)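 Ames plate-incorporation assay with S. typhimurium TA98 in Vogel-Bonner E minimal glucose agar. Toxicity toward the bacteria was checked first. DMSO solutions were run in triplicate at five consecutive third-dilutions, starting at the highest non-toxic dose. Positive controls were 4-nitro-o-phenylenediamine (20.0 μg/plate) and 2-aminofluorene (10.0 μg/plate); DMSO was the negative control. Revertants were counted manually. A compound was called mutagenic when revertants were at least twice the negative control at two or more consecutive doses.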

Trypanosoma cruzi [3] = experiment: Antitrypanosomal activity against Trypanosoma cruzi Tulahuen 2 epimastigotes assessed as growth inhibition after 5 days; type: functional, organism-based; details: Trypanosoma cruzi, Tulahuen 2, 120 h
How it was run: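 Epimastigotes were grown axenically at 28 °C in BHI-tryptose with 5% FBS and seeded from a 5–7 day culture at 1 × 10⁶ cells/mL. Drug from a DMSO stock was added (final DMSO ≤0.4%; the control contained 0.4% DMSO). Duplicates were run. A600 was read at day 5, and % inhibition was calculated relative to day-0 and control readings. IC50 = concentration that halves the absorbance ratio.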

Salmonella typhimurium [4] = experiment: Mutagenic activity in Salmonella typhimurium TA98 at 0.3 to 40 ug/plate by Ames test; type: toxicity, organism-based; details: salmonella enterica subsp. enterica serovar typhimurium; how it was run: as §1
Trypanosoma cruzi [5] = experiment: Antitrypanosomal activity against Trypanosoma cruzi CL Brener infected in BALB/c mouse assessed as peak of maximum parasitemia at 192 umol/kg/day, po for 14 days administered in saline and tween 80 measured up to 60 days relative to control; type: functional
How it was run: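 Male BALB/c mice (30 days old, 25–30 g, SPF) were infected i.p. with 10³ blood trypomastigotes, n = 8/group. Daily oral gavage in saline/Tween 80 (4:1) ran for 14 days from day 6 post-infection; controls received vehicle only. Parasitemia was counted weekly in tail-vein blood by hemocytometer for 60 days, and survival was recorded.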

Trypanosoma cruzi [6] = experiment: Antitrypanosomal activity against Trypanosoma cruzi CL Brener infected in BALB/c mouse assessed as mouse survival at 192 umol/kg/day, po for 14 days administered in saline and tween 80 measured up to 60 days relative to control; type: functional
[7] = Selectivity index, ratio of IC50 for African green monkey Vero cells to IC50 for Trypanosoma cruzi Sylvio X-10 amastigotes; type: toxicity, cell-based; details: read-out: Ratio IC50
How it was run: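 VERO cytotoxicity: cells exposed 48 h at 37 °C, 5% CO2 to serial dilutions from a maximum of 2000 μM (DMSO stocks; DMSO <0.1% control); growth inhibition read by MTT at 570 nm. Amastigote IC50: Sylvio X-10-infected VERO cells, five doses, infected cells counted among 300 (Giemsa), quadruplicate, three experiments, sigmoidal fit. SI = IC50 VERO / IC50 amastigote.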

Trypanosoma cruzi [8] = experiment: Antitrypanosomal activity against Trypanosoma cruzi Sylvio X-10 amastigotes infected in African green monkey Vero cells assessed as eradication of amastigotes after 72 hrs by Giemsa staining-based assay; details: Trypanosoma cruzi, Sylvio X-10, Vero, 72 h

| Compound | selectivity ratio [1] | Activity (Salmonella typhimurium [2]) | IC50 (Trypanosoma cruzi [3]) | Activity (Salmonella typhimurium [4]) | Time (Trypanosoma cruzi [5]) | survival at 192 µmol/kg (Trypanosoma cruzi [6]) | selectivity ratio [7] | IC50 (Trypanosoma cruzi [8]) |
| --- | --- | --- | --- | --- | --- | --- | --- | --- |
| C=CCn1c(C)cs\c1=N/N=C/C=C/c1cccs1 | < 7 | Non-toxic | > 25 µM | Non-toxic | – | – | – | – |
| O=C(Cn1ccnc1[N+](=O)[O-])NCc1ccccc1 [BENZNIDAZOLE] | – | – | 7 µM | – | 42 days | 100% | 300 | 3.3 µM |
